The target in series [1] is T1, LgtC (Neisseria meningitidis, UniProt Q93EK7).
T1 sequence (Q93EK7 whole entry): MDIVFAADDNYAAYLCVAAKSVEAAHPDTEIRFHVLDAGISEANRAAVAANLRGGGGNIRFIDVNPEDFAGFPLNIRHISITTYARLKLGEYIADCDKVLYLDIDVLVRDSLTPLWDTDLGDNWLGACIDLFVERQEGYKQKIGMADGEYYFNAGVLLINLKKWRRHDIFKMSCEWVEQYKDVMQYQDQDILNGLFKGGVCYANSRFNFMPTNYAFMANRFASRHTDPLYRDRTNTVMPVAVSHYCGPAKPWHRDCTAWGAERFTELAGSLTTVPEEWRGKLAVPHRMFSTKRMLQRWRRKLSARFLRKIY
Nature of the series: Inhibition of recombinant Neisseria meningitidis glycosyltransferase LgtC using UDP-Gal/lactose as substrate preincubated for 20 mins with UDP-Gal followed by lactose addition measured after 20 mins in presence of MnCl2 by malachite green dye based colorimetric assay. The method, boiled down:
(§1)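 Dose-response with DTT-activated recombinant N. meningitidis LgtC at 20-50% donor turnover. Pre-incubation was 20 min at 30 °C with inhibitor (0.1-50 up to 0.1-250 µM, 10% DMSO), UDP-Gal 28 µM, MnCl2 5 mM, CIP 10 U/mL, CEL 1 mg/mL and Triton 0.01% in 13 mM HEPES pH 7.0. Lactose 2 mM was then added for 20 min at 30 °C. Malachite Green A620 read-out; triplicate, mean ± SD.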

Series [2] addresses T1, LgtC. Nature of the series: (§2) Inhibition of recombinant Neisseria meningitidis glycosyltransferase LgtC using UDP-Gal/lactose as substrate preincubated for 20 mins with UDP-Gal followed by lactose addition measured after 20 mins in presence of MnCl2. In a few lines:
as §1

Series [3] deals with T2, LgtC (Neisseria meningitidis) (UniProt Q93EK7).
T2 sequence (whole entry): T1 sequence (Q93EK7 whole entry)
Described as §2. In a few lines: as §1

Series [4] has as its target T2, LgtC (Neisseria meningitidis). Nature of the series: Inhibition of recombinant Neisseria meningitidis glycosyltransferase LgtC assessed as ratio of Kinact/Ki using UDP-Gal/lactose as substrate preincubated for 20 mins with UDP-Gal followed by lactose addition measured after 20 mins in presence of MnCl2. In a few lines:
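Kinetic parameters from LgtC activity at ranges of inhibitor (0-50 up to 0-250 µM) after 0, 5, 10 and 20 min pre-incubation. Activity, as % of DMSO control, was plotted against pre-incubation time and fitted exponentially to give Kobs. Kobs was then fitted against [I] with the hyperbolic equation to obtain kinact and Ki. Triplicate.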

Series [5] deals with T1, LgtC. Description: Inhibition of recombinant Neisseria meningitidis glycosyltransferase LgtC using UDP-Gal/lactose as substrate preincubated for 30 mins with UDP-Gal followed by lactose addition measured after 20 mins in presence of MnCl2 and calf intestinal phosphatase by malachite green dye based enzyme-coupled colorimetric assay relative to control. In a few lines:
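IC50 set-up using DTT-activated recombinant N. meningitidis LgtC at 20-50% donor turnover. Enzyme was pre-incubated 30 min at 30 °C with inhibitor (0.1-100 or 0.1-50 µM, 10% DMSO), UDP-Gal 28 µM, MnCl2 5 mM, CIP 10 U/mL, CEL 1 mg/mL and Triton 0.01% in 13 mM HEPES pH 7.0. Lactose 2 mM was added for 20 min at 30 °C, then read by Malachite Green phosphate detection at 620 nm.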

The subject of series [6] is Haemophilus influenzae. Nature of the series: Potentiation of human serum-induced killing of Haemophilus influenzae R2866 at 100 uM in presence of 30% v/v human serum pre-incubated for 1 hr followed by drug removal and re-plating of colonies for 24 hrs by bacterial viable count method. In kind it is functional, organism-based. In a few lines:
(§3)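 Overnight R2866 sBHI culture, diluted to OD590 0.7, was exposed 1 h at 37 °C to 30% v/v normal human serum plus inhibitor (50 or 100 µM); the control received 30% serum alone. Serum and compound were removed by centrifugation and two sBHI washes. Cells were serially diluted and plated on chocolate agar (24 h, 37 °C, 5% CO2) for viable counts. Triplicate, mean.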

Series [7] concerns Haemophilus influenzae. Description: Toxicity against Haemophilus influenzae R2866. It is filed as organism-based. To be noted: in vivo.
Series [8] deals with Haemophilus influenzae. Nature of the series: Growth inhibition of Haemophilus influenzae R2866 up to 100 uM incubated for 1 hr followed by drug removal and re-plating of colonies for 24 hrs by bacterial viable count method. In kind it is organism-based. The settings on record: in vivo. In a few lines:
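H. influenzae R2866 was grown overnight in supplemented BHI at 37 °C, 180 rpm, then diluted to OD590 0.7. Cells were exposed 1 h at 37 °C to compound (0-200 µM; final DMSO 10%) or DMSO. They were centrifuged, washed twice with sBHI, serially diluted and plated on chocolate agar (24 h, 37 °C, 5% CO2) for viable counts. Triplicate, mean; unpaired t-test.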

Series [9] addresses T2, LgtC (Neisseria meningitidis). Description: Inhibition of recombinant Neisseria meningitidis glycosyltransferase LgtC using UDP-Gal/lactose as substrate at 50 uM preincubated for 30 mins with UDP-Gal followed by lactose addition measured after 20 mins in presence of MnCl2 and calf intestinal phosphatase by malachite green dye based enzyme-coupled colorimetric assay relative to control. In a few lines: (§4)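 Recombinant N. meningitidis LgtC, activated with 10 mM DTT (1:1, 30 min, 30 °C) and set to 20-50% UDP-Gal turnover. It was pre-incubated 30 min at 30 °C with 25 or 50 µM inhibitor in 13 mM HEPES pH 7.0 containing UDP-Gal 28 µM, MnCl2 5 mM, CIP 10 U/mL, CEL 1 mg/mL, Triton 0.01% and 10% DMSO. Lactose 2 mM was then added for 20 min at 30 °C. Malachite Green read at A620; activity taken against a DMSO control.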

Series [10] shares this target. Description: Inhibition of recombinant Neisseria meningitidis glycosyltransferase LgtC using UDP-Gal/lactose as substrate at 25 uM preincubated for 30 mins with UDP-Gal followed by lactose addition measured after 20 mins in presence of MnCl2 and calf intestinal phosphatase by malachite green dye based enzyme-coupled colorimetric assay relative to control. In a few lines: as §4

For series [11], the system named is Haemophilus influenzae. Description: Potentiation of human serum-induced killing of Haemophilus influenzae R2866 at 50 uM in presence of 30% v/v human serum pre-incubated for 1 hr followed by drug removal and re-plating of colonies for 24 hrs by bacterial viable count method. In kind it is functional, organism-based. The method, boiled down:
as §3

Each structure is given as a SMILES string. Calls of active or inactive are those of the source. The rule behind the calls is not given here. A value given as a limit tells only on which side of the number the result lay.

For `O=C1/C(=C\c2cccc(Cl)c2)C(C(F)(F)F)=NN1c1ccccc1`, the IC50 (as a rule, the concentration that inhibits the measured activity by half) in [1] turned out to be 64 µM. Besides, in series [2], the inhibition constant Ki (commonly the equilibrium dissociation constant of an inhibitor or competing ligand from its target) is 88 µM. Moreover, in series [3], the Kinact stood at 0.0016 s⁻¹. Also, the Ratio in series [4] was 18 M⁻¹ s⁻¹.
On to `O=C1/C(=C\c2ccc(O)cc2)C(C(F)(F)F)=NN1c1ccccc1`, for which the IC50 in series [1] amounted to 5.8 µM. The Ki in series [2] was determined as 6.8 µM. The Kinact in series [3] worked out at 0.0025 s⁻¹. Further, the Ratio in [4] turned out to be 370 M⁻¹ s⁻¹.
Take `O=C1/C(=C\c2ccc(Cl)cc2)C(C(F)(F)F)=NN1c1ccccc1`: the IC50 in series [1] stood at 80 µM; in series [5] it was 25 µM. Also, the Ki in series [2] worked out at 49 µM. Moreover, the Kinact in series [3] amounted to 0.0009 s⁻¹. Besides, in series [4], the Ratio was found to be 18 M⁻¹ s⁻¹.
Consider `O=C1/C(=C\c2cccc(OCc3ccccc3)c2)C(C(F)(F)F)=NN1c1ccccc1`, for which the IC50 worked out at 38 µM in [1] and 18 µM in series [5]. The outcome in series [6] was inactive. The “growth inhibition (GI)” value in series [7] was “Toxic”; in series [8] it was “Non-Toxic”. Also, in [2], the Ki is 50 µM. For the same molecule, the Kinact in series [3] is 0.0018 s⁻¹. The Ratio in series [4] was determined as 36 M⁻¹ s⁻¹.
As to `COc1ccc(/C=C2\C(=O)N(c3cccc(C(=O)NCCO)c3)N=C2C(F)(F)F)cc1Br`, the IC50 in series [5] was found to be 4.3 µM.
Take `COc1ccc(/C=C2\C(=O)N(Cc3ccccc3)N=C2C(F)(F)F)cc1Br`: in series [5], the IC50 is 12 µM.
For the molecule `COc1ccc(/C=C2\C(=O)N(c3ccccc3)N=C2C(=O)O)cc1Br`, the inhibition (as a rule, the drop in the measured response relative to a control, in per cent) in [9] came to 58%; in series [10] it was 35%.
As for `COc1ccc(/C=C2\C(=O)N(c3ccccc3)N=C2C(F)(F)F)cc1Br`, the IC50 in series [1] was 6.4 µM; in series [5] it was 3.1 µM. Besides, the outcome in [11] was inactive. Besides, the Ki in [2] stood at 7.1 µM. In [3], the Kinact stood at 0.0012 s⁻¹. Further, in series [4], the Ratio amounted to 163 M⁻¹ s⁻¹. Moreover, the inhibition in [9] worked out at 84%; in series [10], 80%. Also, the “growth inhibition (GI)” value in [8] is “Non-Toxic”.
As to `CCOC(=O)c1ccccc1/C=C1\C(=O)N(c2ccccc2)N=C1C(F)(F)F`, in series [5], the IC50 is greater than 100 µM.
Same read-out and setting: the value for `COc1ccc(/C=C2\C(=O)N(c3cccc(C(=O)O)c3)N=C2C(F)(F)F)cc1Br` was 3 µM.
Consider `COc1ccc(/C=C2\C(=O)N(c3ccccc3)N=C2C)cc1Br`, for which the IC50 in series [5] was greater than 50 µM. Further, the values for the inhibition in series [9] and in series [10] were 43% and 33%, respectively.
In the case of `COc1ccc(/C=C2\C(=O)N(c3ccccc3)N=C2C(N)=O)cc1Br`, the inhibition in series [9] came out at 39%; in series [10] it was 31%.
For the molecule `O=C1/C(=C\c2ccccc2)C(C(F)(F)F)=NN1c1ccccc1`, the IC50 in series [1] is 63 µM; in [5], 28 µM. In addition, the inhibitory constant (Ki) in series [2] came out at 153 µM. Moreover, in series [3], the Kinact turned out to be 0.002 s⁻¹. For the same molecule, the Ratio in series [4] came out at 13 M⁻¹ s⁻¹.
For the molecule `COc1ccc(/C=C2\C(=O)N(c3ccc(C(=O)O)cc3)N=C2C(F)(F)F)cc1Br`, the IC50 in series [5] stood at 2.9 µM.
On to `O=C1/C(=C\c2ccc(OCc3ccccc3)cc2)C(C(F)(F)F)=NN1c1ccccc1`, for which the IC50 in series [1] turned out to be 3.3 µM. For the same molecule, the Ki in series [2] amounted to 4.7 µM. Besides, in series [3], the Kinact stood at 0.0011 s⁻¹. The Ratio in [4] is 238 M⁻¹ s⁻¹.
For `CCOC(=O)CC1=NN(c2ccccc2)C(=O)/C1=C\c1ccc(OC)c(Br)c1`, the inhibition in series [9] turned out to be 67%; in [10], 32%.
As to `COc1ccc(/C=C2\C(=O)N(c3ccccc3)N=C2C(F)(F)F)cc1`, in [1], the IC50 is 8.9 µM. For the same molecule, in [2], the Ki was determined as 19 µM. The Kinact in [3] was 0.0015 s⁻¹. Further, the Ratio in series [4] was found to be 80 M⁻¹ s⁻¹.
In the case of `CC1=NN(c2ccccc2)C(=O)/C1=C\c1ccccc1C(F)(F)F`, the result in series [6] was inactive. In addition, the results for the “growth inhibition (GI)” value in [7] and in series [8] were “Toxic” and “Non-Toxic”, respectively.
Regarding `CCOC(=O)C1=NN(c2ccccc2)C(=O)/C1=C\c1ccc(OC)c(Br)c1`, the inhibition in series [9] is 66%; in [10], 61%.

For the origin of these results see ChEMBL document CHEMBL4219186, “Structure-activity relationships in a new class of non-substrate-like covalent inhibitors of the bacterial glycosyltransferase LgtC” (Bioorg Med Chem, 2018).
